Measurements from ChEMBL document CHEMBL4020708, “Studies of CDK 8/19 inhibitors: Discovery of novel and selective CDK8/19 dual inhibitors and elimination of their CYP3A4 time-dependent inhibition potential” (Bioorg Med Chem, 2017).
Values after ≈ are worked out from the molar mass of the structure shown.

Columns and labels:
CYP3A4 = CYP3A4 (Homo sapiens, UniProt P08684); test: Time-dependent inhibition of CYP3A4 in human liver microsomes assessed as reduction in testosterone to 6beta-hydroxytestosterone conversion by measuring remaining activity at 30 uM preincubated for 60 mins followed by testosterone addition measured after 20 mins in presence of NADPH by UPLC analysis relative to control; assay type: ADME; conditions: probe testosterone (6beta-hydroxylation), read-out: Activity
Chain of CYP3A4 (P08684 whole entry): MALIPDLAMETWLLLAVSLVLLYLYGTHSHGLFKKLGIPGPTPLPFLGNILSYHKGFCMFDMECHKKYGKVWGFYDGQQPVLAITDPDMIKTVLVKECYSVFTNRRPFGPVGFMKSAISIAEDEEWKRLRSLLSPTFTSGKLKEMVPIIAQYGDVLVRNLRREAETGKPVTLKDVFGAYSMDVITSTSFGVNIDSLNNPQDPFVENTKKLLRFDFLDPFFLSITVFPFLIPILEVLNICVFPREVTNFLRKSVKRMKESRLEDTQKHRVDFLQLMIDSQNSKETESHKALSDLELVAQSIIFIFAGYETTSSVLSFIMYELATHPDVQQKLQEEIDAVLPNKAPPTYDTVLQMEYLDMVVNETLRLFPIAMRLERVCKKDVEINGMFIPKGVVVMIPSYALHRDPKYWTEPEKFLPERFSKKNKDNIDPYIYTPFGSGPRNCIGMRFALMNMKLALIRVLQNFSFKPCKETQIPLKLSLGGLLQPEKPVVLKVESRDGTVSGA
Summary of the method: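 Compound at 30 μM preincubated with human liver microsomes in phosphate buffer pH 7.4 at 37 °C for 0 or 60 min with an NADPH-generating system. Testosterone then added for 20 min, and 6β-hydroxytestosterone measured by UPLC. Activity expressed as % of DMSO control; % remaining taken after 60 min preincubation.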

[1] = Solubility of the compound at pH 6.8; assay type: physicochemical; conditions: buffer
Summary of the method: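 Compound added from DMSO solution to JP 2nd disintegration fluid (pH 6.8) and incubated. Precipitate removed by filtration, and filtrate concentration measured by plate reader or HPLC.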

CDK8/Cyclin C = CDK8/Cyclin C (Homo sapiens, UniProt P49336); test: Inhibition of kinase tracer 236 binding to full length N terminal GST-tagged human CDK8 (1 to 464 end residues) /CycC ( 1 to 283 end residues) expressed in baculovirus expression system after 60 min by TR-FRET assay
Chain of CDK8/Cyclin C (P49336 whole entry): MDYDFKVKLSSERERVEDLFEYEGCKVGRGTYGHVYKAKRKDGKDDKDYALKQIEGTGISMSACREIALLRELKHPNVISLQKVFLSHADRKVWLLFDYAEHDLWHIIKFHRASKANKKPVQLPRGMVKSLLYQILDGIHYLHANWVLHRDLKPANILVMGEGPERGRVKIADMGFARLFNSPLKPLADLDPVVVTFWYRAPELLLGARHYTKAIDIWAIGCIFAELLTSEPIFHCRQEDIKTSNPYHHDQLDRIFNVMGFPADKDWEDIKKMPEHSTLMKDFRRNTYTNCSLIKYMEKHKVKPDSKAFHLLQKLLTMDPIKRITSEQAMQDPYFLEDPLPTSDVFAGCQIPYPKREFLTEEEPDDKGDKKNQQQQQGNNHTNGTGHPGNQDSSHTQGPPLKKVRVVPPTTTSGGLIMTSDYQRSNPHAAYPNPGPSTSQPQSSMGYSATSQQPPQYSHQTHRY
Chain of CDK8/Cyclin C (P24863 whole entry, further chain): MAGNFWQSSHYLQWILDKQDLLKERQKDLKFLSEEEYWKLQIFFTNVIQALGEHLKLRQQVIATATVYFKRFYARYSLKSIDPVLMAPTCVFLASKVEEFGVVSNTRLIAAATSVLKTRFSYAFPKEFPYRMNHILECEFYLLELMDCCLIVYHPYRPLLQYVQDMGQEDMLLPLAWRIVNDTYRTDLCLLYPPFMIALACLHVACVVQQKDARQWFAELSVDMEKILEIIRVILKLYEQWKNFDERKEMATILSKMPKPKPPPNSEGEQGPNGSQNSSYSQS
Summary of the method: (§1)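 TR-FRET ligand displacement using 20 nM GST-CDK8/CycC or GST-CDK19/CycC, 20 nM Kinase Tracer 236 and Tb-anti-GST antibody. Buffer 25 mM HEPES, 10 mM MgCl₂, 2 mM DTT, 0.01% Tween-20. Incubated 60 min at rt.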

[2] = molecular target: Cyclin-dependent kinase 8 (Homo sapiens, UniProt P49336); test: Inhibition of CDK8 in human SW480 cells assessed as reduction in IFN-gamma induced STAT1 phosphorylation at Ser727 residues preincubated for 2 hrs followed by IFN-gamma addition measured after 1 hr by In-cell western assay; assay type: cell-based
Chain of Cyclin-dependent kinase 8 (P49336 whole entry): as the sequence (P49336 whole entry) above
Summary of the method: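 SW480 cells kept in L-15 with 10% FBS at 37 °C and plated at 6000 cells/well overnight. Compound applied 2 h, then 10 ng/mL IFN-γ for 1 h. Cells fixed, permeabilized and blocked, then probed overnight at 4 °C with anti-pSTAT1 Ser727. IRDye 800CW secondary plus DRAQ5 for DNA, Odyssey imaging.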

[3] = molecular target: Cyclin-C/Cyclin-dependent kinase 19 (Homo sapiens, UniProt Q9BWU1); test: Inhibition of kinase tracer 236 binding to GST-tagged CDK19/CycC (unknown origin) after 60 min by TR-FRET assay; assay type: protein-complex assay; summary of the method: as §1
Chain of Cyclin-C/Cyclin-dependent kinase 19 (Q9BWU1 whole entry): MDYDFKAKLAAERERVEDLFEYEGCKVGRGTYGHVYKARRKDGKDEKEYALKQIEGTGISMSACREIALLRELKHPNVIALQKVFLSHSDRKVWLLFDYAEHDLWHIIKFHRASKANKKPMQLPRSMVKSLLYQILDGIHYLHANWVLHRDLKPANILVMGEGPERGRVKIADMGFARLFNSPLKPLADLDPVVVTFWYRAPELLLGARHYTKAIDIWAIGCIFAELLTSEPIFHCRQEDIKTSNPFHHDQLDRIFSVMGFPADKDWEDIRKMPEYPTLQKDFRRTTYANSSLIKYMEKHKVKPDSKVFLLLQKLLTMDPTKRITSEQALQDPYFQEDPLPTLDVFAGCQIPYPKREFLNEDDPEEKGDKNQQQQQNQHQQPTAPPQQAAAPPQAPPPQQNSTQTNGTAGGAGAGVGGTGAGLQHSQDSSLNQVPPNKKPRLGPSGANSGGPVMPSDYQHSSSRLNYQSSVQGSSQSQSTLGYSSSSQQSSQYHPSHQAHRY
Chain of Cyclin-C/Cyclin-dependent kinase 19 (P24863 whole entry, further chain): as the sequence (P24863 whole entry, further chain) above

Plasma = test: Drug level in mouse plasma treated with (E)-3-(4-(1-Methyl-1H-pyrazol-4-yl)pyridin-3-yl)-N-(4-(morpholinomethyl)phenyl)acrylamide at 1 mg/kg, po administered as cassette dose measured up to 8 hrs by LC/MS/MS analysis; assay type: ADME, organism-based; conditions: in vivo
Summary of the method: (§2)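 Cassette dosing to non-fasted mice, 1 mg/kg po (0–8 h). Plasma obtained from blood by centrifugation, deproteinized with acetonitrile, centrifuged, and the supernatant analysed by LC/MS/MS.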

Liver [4] = test: Intrinsic clearance in human liver microsomes at 1 umol/L after 15 to 30 mins in presence of NADPH by LC/MS/MS analysis; assay type: ADME, microsome; conditions: 1 µM
Summary of the method: (§3)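 Human or mouse liver microsomes at 0.2 mg/mL protein in 50 mmol/L phosphate buffer pH 7.4 with 1 μmol/L compound. Reaction started with an NADPH-generating system and stopped at 15 and 30 min with acetonitrile. LC/MS/MS readout. Intrinsic clearance taken as initial metabolic velocity (slope of concentration-time) divided by compound concentration.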

Liver [5] = test: Intrinsic clearance in mouse liver microsomes at 1 umol/L after 15 to 30 mins in presence of NADPH by LC/MS/MS analysis; assay type: ADME, microsome; conditions: 1 µM; summary of the method: as §3
[6] = Oral bioavailability in mouse at 1 mg/kg administered as cassette dose measured up to 8 hrs by LC/MS/MS analysis; assay type: ADME, organism-based; conditions: in vivo
Summary of the method: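 Bioavailability from mouse cassette dosing, 0.1 mg/kg iv and 1 mg/kg po, non-fasted animals. Plasma was deproteinized with acetonitrile and compound quantified by LC/MS/MS.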

[7] = AUC (0 to 8 hrs) in mouse at 1 mg/kg, po administered as cassette dose by LC/MS/MS analysis; assay type: ADME, organism-based; design: time < 8 hr, dose 1 mg/kg, route oral; conditions: in vivo; summary of the method: as §2
[8] = MRT in mouse at 1 mg/kg, po administered as cassette dose measured up to 8 hrs by LC/MS/MS analysis; assay type: ADME, organism-based; conditions: in vivo; summary of the method: as §2
[9] = Cmax in mouse at 1 mg/kg, po administered as cassette dose measured up to 8 hrs by LC/MS/MS analysis; assay type: ADME, organism-based; design: dose 1 mg/kg, route oral; conditions: in vivo; summary of the method: as §2
[10] = Total clearance in mouse at 1 mg/kg, po administered as cassette dose measured up to 8 hrs by LC/MS/MS analysis; assay type: ADME, organism-based; conditions: in vivo

Structure (SMILES)	activity at 20 min, 30 µM (CYP3A4) [%]	IC50 (CDK8/Cyclin C) [nM]	EC50 [2] [nM]	further results
Cn1cc(-c2ccncc2/C=C/C(=O)Nc2ccc3c(c2)CN(CC(F)(F)F)CC3)cn1	22	3.2	8.4	solubility [1]: 8.9 µg/mL (≈ 20.2 µM)
Cn1cc(-c2ccncc2CCC(=O)Nc2ccc(CN3CCOCC3)cc2)cn1	71	41	95	IC50 [3]: 50 nM
CC1COCCN1Cc1ccc(NC(=O)/C=C/c2cnccc2-c2cnn(C)c2)cc1 (stereo unspecified)	59	20	27	solubility [1]: > 75 µg/mL
Cn1cc(-c2ccncc2/C=C/C(=O)Nc2ccc(CN3C4CCC3COC4)cc2)cn1	99	6.3	17	–
Cn1cc(-c2ccncc2/C=C/C(=O)Nc2ccc(CN3CC4CC3CO4)cc2)cn1 (stereo unspecified)	100	16	19	solubility [1]: > 82 µg/mL
Cn1cc(-c2ccncc2/C=C/C(=O)Nc2ccc(CN3CCOCC3=O)cc2)cn1	–	–	–	Drug metabolism (Plasma): Metabolite_Detected
Cn1cnc2cc(-c3ccncc3/C=C/C(=O)Nc3ccc(CN4CCOCC4)cc3)ccc21	–	4800	> 10000	–
O=C(/C=C/c1cncc(F)c1-c1cnn(C2CC2)c1)Nc1ccc(CN2CCOCC2)cc1	46	6.5	2.3	–
Cn1cc(-c2ccncc2/C=C/C(=O)Nc2ccc(CNCCO)cc2)cn1	–	–	–	Drug metabolism (Plasma): Metabolite_Detected
Cn1cc(-c2c(F)cncc2/C=C/C(=O)Nc2ccc(CN3CCOCC3)cc2)cn1	60	5.2	3.6	–
CC1CN(Cc2ccc(NC(=O)/C=C/c3cnccc3-c3cnn(C)c3)cc2)CCO1 (stereo unspecified)	84	6.7	16	–
Cn1cc(-c2ccncc2/C=C/C(=O)Nc2ccc(CN3CCC(F)(F)C3)cc2)cn1	69	6.2	17	solubility [1]: 33 µg/mL (≈ 77.9 µM)
O=C(/C=C/c1cnccc1-c1cnn(C2CC2)c1)Nc1ccc2c(c1)CCN(CC(F)(F)F)C2	88	7.1	14	solubility [1]: 3.9 µg/mL (≈ 8.34 µM)
COc1ccc(-c2ccncc2/C=C/C(=O)Nc2ccc(CN3CCOCC3)cc2)s1	–	28	97	–
O=C(/C=C/c1cnccc1-c1cn[nH]c1)Nc1ccc(CN2CCOCC2)cc1	–	0.54 to 80	21 to 370	microsomal intrinsic clearance (Liver [4]): 5.1 µL/min/mg; Drug metabolism (Plasma): Metabolite_Detected; intrinsic clearance (Liver [5]): 6.7 µL/min/mg; IC50 [3]: 100 nM
O=C(CCc1cnccc1-c1cnn(C2CC2)c1)Nc1ccc(CN2CCOCC2)cc1	59	29	130	IC50 [3]: 41 nM
O=C(/C=C/c1cnccc1-c1cnn(CC(F)(F)F)c1)Nc1ccc(CN2CCOCC2)cc1	–	28	150	–
O=C(/C=C/c1cnccc1-c1cncs1)Nc1ccc(CN2CCOCC2)cc1	–	41	140	–

Structure (SMILES)	activity at 20 min, 30 µM (CYP3A4) [%]	IC50 (CDK8/Cyclin C) [nM]	EC50 [2] [nM]	further results
Cn1cc(-c2cc[n+]([O-])cc2/C=C/C(=O)Nc2ccc(CN3CCOCC3)cc2)cn1	–	–	–	Drug metabolism (Plasma): Metabolite_Detected
NC(=O)c1ccc(-c2ccncc2/C=C/C(=O)Nc2ccc(CN3CCOCC3)cc2)s1	–	8.3	690	–
Cn1cc(-c2ccncc2/C=C/C(=O)Nc2ccccc2)cn1	97	51	110	solubility [1]: 26 µg/mL (≈ 85.4 µM)
Cn1cc(-c2ccncc2/C=C/C(=O)Nc2ccc(CN3CC(F)(F)C3)cc2)cn1	98	11	84	solubility [1]: 44 µg/mL (≈ 107 µM)
O=C(/C=C/c1cnccc1-c1cnn(C2CC2)c1)Nc1ccc(CN2CCOCC2)cc1	54	6.4	11	bioavailability [6]: 51.2%; microsomal intrinsic clearance (Liver [4]): 25 µL/min/mg; AUC(0-t) at 8 h [7]: 340 ng·h/mL; MRT [8]: 1.5 h; intrinsic clearance (Liver [5]): 64 µL/min/mg; IC50 [3]: 7.6 nM; Cmax [9]: 208 ng/mL; CL/F [10]: 25.4 mL/min/kg
Cn1cc(-c2ccncc2/C=C/C(N)=O)cn1	–	> 10000	> 10000	–
O=C(/C=C/c1cnccc1-c1cnn(Cc2ccccc2)c1)Nc1ccc(CN2CCOCC2)cc1	–	4.5	28	bioavailability [6]: 15.5%; microsomal intrinsic clearance (Liver [4]): 78 µL/min/mg; AUC(0-t) at 8 h [7]: 26.9 ng·h/mL; MRT [8]: 1.2 h; intrinsic clearance (Liver [5]): 118 µL/min/mg; Cmax [9]: 15.7 ng/mL; CL/F [10]: 96.1 mL/min/kg
Cn1cc(-c2ccnc(O)c2/C=C/C(=O)Nc2ccc(CN3CCOCC3)cc2)cn1	89	> 10000	> 10000	–
O=C(/C=C/c1cnccc1-c1cnn(C2CC2)c1)Nc1ccc(CN2CC3CC2CO3)cc1 (stereo unspecified)	101	9.6	3.1	solubility [1]: > 92 µg/mL
COc1ncc(-c2ccncc2/C=C/C(=O)Nc2ccc(CN3CCOCC3)cc2)s1	–	8.1	12	–
O=C(/C=C/c1cnccc1-c1ccc2[nH]cnc2c1)Nc1ccc(CN2CCOCC2)cc1	–	1.5	10	–
O=C(/C=C/c1cnccc1-c1cnn(C2CC2)c1)Nc1ccc(CN2CC3CC(C2)O3)cc1	108	6.7	5.5	solubility [1]: 60 µg/mL (≈ 136 µM)
Cn1cc(-c2ccncc2/C=C/C(=O)Nc2ccc3c(c2)CCN(CC(F)(F)F)C3)cn1	91	4.5	7	solubility [1]: > 81 µg/mL
O=C(/C=C/c1cnccc1-c1cnsc1)Nc1ccc(CN2CCOCC2)cc1	–	27	110	–
O=C(/C=C/c1cnccc1-c1cnn(C(F)F)c1)Nc1ccc(CN2CCOCC2)cc1	–	6.4 to 24	11 to 50	–
Cn1cnc2ccc(-c3ccncc3/C=C/C(=O)Nc3ccc(CN4CCOCC4)cc3)cc21	–	2.5	2.4	–
Cn1cc(-c2cc(N)ncc2/C=C/C(=O)Nc2ccc(CN3CCOCC3)cc2)cn1	–	990	1300	–
